Tests used:
[1] = Stability of the radio-complex with pH and time at room temperature; format: physicochemical
How it was run: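 Labelling: 7.4 MBq pertechnetate added to 20 µg test compound (10% ethanol) with 40 µg SnCl2·2H2O, pH 7, 10 min at room temperature in the dark. pH varied from 2 to 10 and room-temperature stability followed over time. Purity by ITLC: acetone (free pertechnetate) and pyridine:acetic acid:water 3:5:1.5 (hydrolysed fraction); strips counted with a gamma probe. Triplicates, one-way ANOVA.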

[2] = Paper electrophoresis; format: physicochemical; settings: 300V, 1 h
How it was run: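 Radio-complex spotted at the central point of Whatman No. 1 paper, with sodium phosphate buffer as the mobile phase. Strip dried after the run and activity along it counted in a well-type gamma scintillation […]; the direction of migration indicates charge.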

[3] = Plasma protein binding of the radio-complex; format: in vitro ADME; settings: rat plasma, 37°C up to 1 hr
How it was run: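 Pellet re-suspended in 5% TCA and re-centrifuged. Precipitate and supernatant counted in a well-type gamma counter; binding given as protein-bound percent of total activity.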

[4] = Blood pharmacokinetics after intravenous administration; format: in vivo, rat; settings: rats, i.v.
How it was run: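 Male Sprague Dawley rats (200–250 g) given 200 µCi of Tc-99m-labelled test compound via a penile vein. Blood drawn from the ocular vein at intervals over 0–120 min and counted in a well-type scintillation counter, expressed as counts per ml of blood. Peak times read from the activity–time curve.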

[5] = Bio-distribution in MNU + TP treated rats; format: in vivo, rat; settings: for percent-specific uptake in the prostate: MNU + TP treated (carcinogen-induced) rats; for ID/g Bladder / ID/g Bone / ID/g Brain / ID/g Heart / ID/g Kidney / ID/g Large intestine / ID/g Liver / ID/g Lung / ID/g Muscle / ID/g Prostate / ID/g Small intestine / ID/g Spleen / ID/g Stomach / ID/g Thyroid: MNU + TP treated rats
[6] = Bio-distribution in normal control rats; format: in vivo, rat; settings: for ID/g Bladder / ID/g Bone / ID/g Brain / ID/g Heart / ID/g Kidney / ID/g Large intestine / ID/g Liver / ID/g Lung / ID/g Muscle / ID/g Prostate / ID/g Small intestine / ID/g Spleen / ID/g Stomach / ID/g Thyroid: normal control rats; for percent-specific uptake in the prostate: normal healthy rats
How it was run: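 Healthy adult male Sprague Dawley rats (6–7 weeks, 200–250 g) given 200 µCi of Tc-99m-labelled test compound intravenously via a penile vein. Animals sacrificed at several post-injection times (1, 2, 4 and 6 h). Organs excised, weighed and counted in a well scintillation counter. %ID/g calculated against a standard of the injected dose. n=3, mean ± SD, ANOVA.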

[7] = Partition coefficient measurement log Po/w; format: physicochemical

Tc-99m-17-oxo-17a-aza-D-homo-5-androsten-3 β-ylphenoxyacetate [Tc-99m-17a-aza steroid]
percent radiochemical purity ([1]; pH 2): 92.72% | percent radiochemical purity ([1]; pH 4): 97.24% | percent radiochemical yield ([1]; pH 10): 86.84% | charge of the radio-complex [2]: neutral | Plasma protein binding [3]: 86.23 ± 7.08% | time of first peak in blood [4]: 50 s | time of second peak in blood [4]: 50 min | percent-specific uptake in the prostate ([5]; 1 h after administration): 0.913% | percent-specific uptake in the prostate ([5]; 2 h after administration): 0.825% | percent-specific uptake in the prostate ([5]; 4 h after administration): 0.857% | percent-specific uptake in the prostate ([5]; 6 h after administration): 0.673% | ID/g Bladder ([5]; First h): 1.465±0.175 ID/g | ID/g Bladder ([5]; Fourth h): 0.897±0.456 ID/g | ID/g Bladder ([5]; Second h): 0.979±0.247 ID/g | ID/g Bladder ([5]; Sixth h): 0.871±0.578 ID/g | ID/g Bone ([5]; First h): 0.437±0.237 ID/g | ID/g Bone ([5]; Fourth h): 2.24±1.062 ID/g | ID/g Bone ([5]; Second h): 1.381±0.609 ID/g | ID/g Bone ([5]; Sixth h): 2.038±1.163 ID/g | ID/g Brain ([5]; First h): 0.139±0.124 ID/g | ID/g Brain ([5]; Fourth h): 0.149±0.085 ID/g | ID/g Brain ([5]; Second h): 0.257±0.139 ID/g | ID/g Brain ([5]; Sixth h): 0.132±0.048 ID/g | ID/g Heart ([5]; First h): 0.045±0.036 ID/g | ID/g Heart ([5]; Fourth h): 0.231±0.171 ID/g | ID/g Heart ([5]; Second h): 0.404±0.217 ID/g | ID/g Heart ([5]; Sixth h): 0.337±0.054 ID/g | ID/g Kidney ([5]; First h): 6.283±0.746 ID/g | ID/g Kidney ([5]; Fourth h): 7.836±1.861 ID/g | ID/g Kidney ([5]; Second h): 7.37±1.162 ID/g | ID/g Kidney ([5]; Sixth h): 8.08±1.784 ID/g | ID/g Large intestine ([5]; First h): 0.264±0.121 ID/g | ID/g Large intestine ([5]; Fourth h): 0.878±0.439 ID/g | ID/g Large intestine ([5]; Second h): 0.383±0.034 ID/g | ID/g Large intestine ([5]; Sixth h): 0.973±0.641 ID/g | ID/g Liver ([5]; First h): 3.48±0.676 ID/g | ID/g Liver ([5]; Fourth h): 8.693±0.784 ID/g | ID/g Liver ([5]; Second h): 6.767±0.496 ID/g | ID/g Liver ([5]; Sixth h): 9.673±0.457 ID/g | ID/g Lung ([5]; First h): 2.903±0.553 ID/g | ID/g Lung ([5]; Fourth h): 1.263±0.253 ID/g | ID/g Lung ([5]; Second h): 2.44±0.216 ID/g | ID/g Lung ([5]; Sixth h): 1.2±0.07 ID/g | ID/g Muscle ([5]; First h): 0.097±0.075 ID/g | ID/g Muscle ([5]; Fourth h): 0.330±0.194 ID/g | ID/g Muscle ([5]; Second h): 0.262±0.023 ID/g | ID/g Muscle ([5]; Sixth h): 0.310±0.022 ID/g | ID/g Prostate ([5]; First h): 0.913±0.172 ID/g | ID/g Prostate ([5]; Fourth h): 0.857±0.091 ID/g | ID/g Prostate ([5]; Second h): 0.825±0.110 ID/g | ID/g Prostate ([5]; Sixth h): 0.673±0.064 ID/g | ID/g Small intestine ([5]; First h): 0.482±0.554 ID/g | ID/g Small intestine ([5]; Fourth h): 0.400±0.015 ID/g | ID/g Small intestine ([5]; Second h): 0.563±0.037 ID/g | ID/g Small intestine ([5]; Sixth h): 0.378±0.193 ID/g | ID/g Spleen ([5]; First h): 3.873±0.600 ID/g | ID/g Spleen ([5]; Fourth h): 4.61±0.026 ID/g | ID/g Spleen ([5]; Second h): 6.76±0.911 ID/g | ID/g Spleen ([5]; Sixth h): 8.77±0.645 ID/g | ID/g Stomach ([5]; First h): 0.142±0.038 ID/g | ID/g Stomach ([5]; Fourth h): 0.112±0.033 ID/g | ID/g Stomach ([5]; Second h): 0.091±0.029 ID/g | ID/g Stomach ([5]; Sixth h): 0.069±0.023 ID/g | ID/g Thyroid ([5]; First h): 0.356±0.163 ID/g | ID/g Thyroid ([5]; Fourth h): 0.654±0.099 ID/g | ID/g Thyroid ([5]; Second h): 0.698±0.037 ID/g | ID/g Thyroid ([5]; Sixth h): 0.684±0.198 ID/g | ID/g Bladder ([6]; First h): 1.758±0.706 ID/g | ID/g Bladder ([6]; Fourth h): 1.121±0.896 ID/g | ID/g Bladder ([6]; Second h): 1.71±0.550 ID/g | ID/g Bladder ([6]; Sixth h): 1.840±0.724 ID/g | ID/g Bone ([6]; First h): 1.77±0.14 ID/g | ID/g Bone ([6]; Fourth h): 0.163±0.011 ID/g | ID/g Bone ([6]; Second h): 0.694±0.077 ID/g | ID/g Bone ([6]; Sixth h): 0.59±0.085 ID/g | ID/g Brain ([6]; First h): 0.217±0.065 ID/g | ID/g Brain ([6]; Fourth h): 0.133±0.027 ID/g | ID/g Brain ([6]; Second h): 0.064±0.005 ID/g | ID/g Brain ([6]; Sixth h): 0.096±0.074 ID/g | ID/g Heart ([6]; First h): 0.416±0.005 ID/g | ID/g Heart ([6]; Fourth h): 0.535±0.274 ID/g | ID/g Heart ([6]; Second h): 0.547±0.065 ID/g | ID/g Heart ([6]; Sixth h): 0.557±0.061 ID/g | ID/g Kidney ([6]; First h): 7.476±1.300 ID/g | ID/g Kidney ([6]; Fourth h): 13.726±2.948 ID/g | ID/g Kidney ([6]; Second h): 9.093±0.897 ID/g | ID/g Kidney ([6]; Sixth h): 15.403±2.545 ID/g | ID/g Large intestine ([6]; First h): 0.654±0.294 ID/g | ID/g Large intestine ([6]; Fourth h): 0.635±0.079 ID/g | ID/g Large intestine ([6]; Second h): 0.691±0.178 ID/g | ID/g Large intestine ([6]; Sixth h): 0.915±0.186 ID/g | ID/g Liver ([6]; First h): 4.44±0.836 ID/g | ID/g Liver ([6]; Fourth h): 9.423±1.188 ID/g | ID/g Liver ([6]; Second h): 5.293±1.504 ID/g | ID/g Liver ([6]; Sixth h): 13.303±1.618 ID/g | ID/g Lung ([6]; First h): 3.145±0.465 ID/g | ID/g Lung ([6]; Fourth h): 3.354±2.237 ID/g | ID/g Lung ([6]; Second h): 7.207±4.919 ID/g | ID/g Lung ([6]; Sixth h): 4.292±1.191 ID/g | ID/g Muscle ([6]; First h): 0.337±0.003 ID/g | ID/g Muscle ([6]; Fourth h): 0.126±0.015 ID/g | ID/g Muscle ([6]; Second h): 0.462±0.241 ID/g | ID/g Muscle ([6]; Sixth h): 0.160±0.06 ID/g | ID/g Prostate ([6]; First h): 0.303±0.017 ID/g | ID/g Prostate ([6]; Fourth h): 0.298±0.079 ID/g | ID/g Prostate ([6]; Second h): 0.518±0.133 ID/g | ID/g Prostate ([6]; Sixth h): 0.269±0.182 ID/g | ID/g Small intestine ([6]; First h): 0.639±0.277 ID/g | ID/g Small intestine ([6]; Fourth h): 0.659±0.150 ID/g | ID/g Small intestine ([6]; Second h): 1.276±0.526 ID/g | ID/g Small intestine ([6]; Sixth h): 0.944±0.074 ID/g | ID/g Spleen ([6]; First h): 4.002±0.245 ID/g | ID/g Spleen ([6]; Fourth h): 8.33±1.334 ID/g | ID/g Spleen ([6]; Second h): 5.816±0.886 ID/g | ID/g Spleen ([6]; Sixth h): 9.04±1.165 ID/g | ID/g Stomach ([6]; First h): 0.124±0.065 ID/g | ID/g Stomach ([6]; Fourth h): 0.094±0.045 ID/g | ID/g Stomach ([6]; Second h): 0.101±0.042 ID/g | ID/g Stomach ([6]; Sixth h): 0.091±0.013 ID/g | ID/g Thyroid ([6]; First h): 0.35±0.053 ID/g | ID/g Thyroid ([6]; Fourth h): 0.422±0.095 ID/g | ID/g Thyroid ([6]; Second h): 0.512±0.106 ID/g | ID/g Thyroid ([6]; Sixth h): 0.031±0.007 ID/g | percent-specific uptake in the prostate ([6]; 1 h after administration): 0.303% | percent-specific uptake in the prostate ([6]; 2 h after administration): 0.518% | percent-specific uptake in the prostate ([6]; 4 h after administration): 0.298% | percent-specific uptake in the prostate ([6]; 6 h after administration): 0.269% | Log Po/w [7]: 0.118 ± 0.045
